Bioassay records deposited in PubChem by several laboratories.
Runt-CBFb FRET: blocks binding of human RUNX1 Runt domain to CBFb | Cerulean-Runt/Venus-CBFb FRET ratio 530/480, 1 h | inhibition, % at 20 µM | 0.46% of 220,000 active | AID 1496;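 active means inhibition over about 50% at 20 µM in the single-dose screen, limit read from the data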;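 further: 0% = DMSO wells and 100% = excess unlabeled CBFb competitor control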
Target sequence (Q01196 whole entry, looked up, the tested form may be a part): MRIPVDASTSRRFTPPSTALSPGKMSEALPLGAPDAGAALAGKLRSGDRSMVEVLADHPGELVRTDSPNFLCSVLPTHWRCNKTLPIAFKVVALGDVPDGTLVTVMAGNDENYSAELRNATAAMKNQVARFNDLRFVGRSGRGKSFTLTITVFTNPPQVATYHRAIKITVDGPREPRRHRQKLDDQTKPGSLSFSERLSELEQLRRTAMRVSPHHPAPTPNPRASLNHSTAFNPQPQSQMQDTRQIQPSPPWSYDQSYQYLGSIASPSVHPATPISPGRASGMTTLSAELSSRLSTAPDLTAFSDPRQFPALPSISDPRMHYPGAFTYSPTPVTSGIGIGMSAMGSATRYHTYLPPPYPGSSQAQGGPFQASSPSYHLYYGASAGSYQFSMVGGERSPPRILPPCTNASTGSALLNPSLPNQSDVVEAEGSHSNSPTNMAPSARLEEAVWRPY
Target sequence (Q13951 whole entry, looked up, the tested form may be a part): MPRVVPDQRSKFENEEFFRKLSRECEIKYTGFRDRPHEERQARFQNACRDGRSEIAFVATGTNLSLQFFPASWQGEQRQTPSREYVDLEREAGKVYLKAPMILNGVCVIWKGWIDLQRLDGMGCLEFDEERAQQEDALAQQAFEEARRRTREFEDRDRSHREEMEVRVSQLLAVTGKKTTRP
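System: Cerulean-labeled Runt domain protein | Quantity: 100 nM of each labeled protein | Schedule: 1 h compound exposure, room temperature | Detection: Fluorescence energy transfer, 422 nm excitation, 530/480 nm emission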
RanGTP-Imp inh: disruptors of Ran-importin-beta complex formation – biochemical, FRET, CFP-Ran, YFP-importin-beta, homogeneous, primary screen. cell-free CFP-Ran/YFP-importin-beta FRET ratio. inhibition, % (concentration not given with the values). 1.1% of 300,000 active. AID 2216;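 active means more than half of the replicate wells show a fall in the fluorescence ratio signal beyond about 16%, limit read from the data, passing the limit was not always enough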;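 further: 0% = DMSO wells and 100% = Ran loaded with GDP instead of GTP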
Hck-Nef inh: human Hck-Nef kinase inhibition. P08631. Recombinant Hck-YEEI plus Nef, Z-Lyte FRET kinase assay. inhibition, % at 20 µM. 0.68% of 220,000 active;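 active means Hck-Nef kinase inhibition above about 50%, limit read from the data; inactive means inhibition below that limit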;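 further: 0% = DMSO with Hck plus Nef and 100% = Hck alone without Nef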
Runt-SMMHC FRET: inhibitors of human RUNX1 Runt domain binding to CBFb-SMMHC; Q01196+Q13951; Cerulean-Runt/Venus-CBFb-SMMHC FRET ratio 530/480, 1 h; inhibition, % at 20 µM; 0.74% of 220,000 active; AID 1434;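 active means mean inhibition across duplicate retests at 20 µM reaching about 50%, limit read from the data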;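 further: 0% = DMSO wells and 100% = wells with excess untagged CBFb-SMMHC; inhibitors lower the FRET ratio by blocking Runt binding to CBFb-SMMHC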
YIC FRET counter: counter-screen: alters YIC FRET probe signal | shares compounds with RanGTP-Imp inh | Purified YIC probe, intramolecular FRET ratio YFP/CFP | IC50, µM | 40% of 1,000 active | AID 435026;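 active means fitted half-maximal inhibitory concentration no more than tenfold above the top dose tested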
An asterisk follows results filed as active; i = inactive; ? = inconclusive; · = not tested or not shown. Compounds with a hit are over-represented: about 1.9% of the library has one in this group of screens.

SMILES	Runt-CBFb FRET	RanGTP-Imp inh	Hck-Nef inh	Runt-SMMHC FRET	YIC FRET counter
CC1(c2nnc(Cc3ccccc3)o2)CC(c2cccnc2)=NO1 (stereo unspecified)	·	4	·	·	·
COc1ccccc1S(=O)Cc1ccc(C(=O)O)o1 (stereo unspecified)	·	20*	1	3	>50
COC(=O)C1=CN(Cc2ccc(OC)c(OC)c2)C=C(C(=O)OC)C1c1ccccc1F	·	28*	·	·	11*
Cc1c(NS(=O)(=O)c2cc(Br)cc3c2N(C(=O)C2CC2)CC3)c(=O)n(-c2ccccc2)n1C	0	0	18	-2	·
COc1cc(S(=O)(=O)Nc2ccc(C)cc2)ccc1N=Cc1c(C)c(C#N)c(=O)n(C)c1O	-236	-13	15	12	·
CCOC(=O)c1c(/N=C/c2ccc(C)cc2O)sc2c1CCN(C)C2	14	60*	17	-2	>26
O=C(Cn1nnc2ccccc21)N/N=C\c1cccs1	-2	22*	2	-2	>50
O=C(NC(C(=O)N/N=C/c1ccccc1)c1n[nH]c(=O)c2ccccc12)c1ccccc1 (stereo unspecified)	0	-5	0	1	·
CN1CCc2c(sc(NC(=O)c3ccc(S(=O)(=O)N4CCOCC4)cc3)c2C(N)=O)C1	1	19*	-1	2	46*
CCOC(=O)c1c(Nc2ccccc2)sc(/C=C2\C=Nc3ccccc32)c1O	-48	43*	1	-50	·
O=C(O)COc1ccc(F)cc1Br	1	25*	-6	0	>50
CCN1CCN(c2cc(=O)n(Cc3ccc(F)cc3)c(=O)[nH]2)CC1	-79	29*	17	-6	>50
COC(=O)c1oc2c(c1C)C(=O)CC(C)(C)C2	-1	4	-6	-2	·
CCc1c(C)c2cc(Cl)c(O)c(CN(CC)CC)c2oc1=O	95*	26*	115*	65*	27*
CCN(Cc1ccccc1)C(=O)CN1C(=O)NC(CC)(c2ccc(F)cc2)C1=O (stereo unspecified)	·	23*	·	·	>50
Cc1cccn2c(=O)c3cc(C(=O)NCCc4ccccc4)sc3nc12	·	0	·	·	·
CCCc1cc(=O)oc2c(CN3CCN(C)CC3)c(O)c(Cl)cc12	123*	50*	·	101*	31*
CCS(=O)(=O)Nc1cccc(-c2nc3cccnc3s2)c1	0	0	22	-2	·
CC1(C)CC(=O)CC(=Nc2ccc3[nH]c(=O)[nH]c3c2)C1	0	29*	-2	3	>50
COc1ccc(C2C3=C(CC(C)(C)CC3=O)Nc3c2c(=O)n(C)c(=O)n3C)cc1OC (stereo unspecified)	63*	5	6	107*	·
COc1ccc(CN2C=C3C(=O)C(C)(OC(=O)C4CCCC4)C(=O)C=C3C=C2c2ccsc2)cc1 (stereo unspecified)	5	-2	33	27	·
O=C(/C=C/c1ccc(F)cc1)N1CCCN(C(=O)/C=C/c2ccc(F)cc2)CC1	-3	-5	1	0	·
CCn1c(=O)cc(N2CCOCC2)[nH]c1=O	-1	24*	20	-2	>50
CCN1C(=O)N(S(=O)(=O)C(F)(F)F)[C@@H](c2ccccc2)C(C(=O)OC)=C1C	0	35*	26	0	·
COc1cc(C2C(C#N)=C(N)Oc3cc(C)n(CCc4ccccc4)c(=O)c32)cc2c1OCO2 (stereo unspecified)	0	7	-7	0	·
SMILES	Runt-CBFb FRET	RanGTP-Imp inh	Hck-Nef inh	Runt-SMMHC FRET	YIC FRET counter
O=c1cc(CN2CCN(S(=O)(=O)c3ccc4c(c3)OCCO4)CC2)c2ccc(O)cc2o1	102*	46*	25	102*	6.9*
CC(=O)NC(Cc1cccc(F)c1)C(=O)NC1CCN(C(=O)c2ccc(C)cc2)CC1 (stereo unspecified)	-1	0	-19	-1	·
CC1CCCCN1C(=O)Cn1c(=O)oc2cc(S(=O)(=O)N3CCCC3)ccc21 (stereo unspecified)	·	17*	·	·	>50
O=c1c2cc(NC(=S)N3CCC(N4CCCCC4)CC3)ccc2nc2n1CCCCC2	1	23*	20	-3	>50
Cc1cc(C)nc(SCC(=O)c2ccc(F)cc2)n1	·	3	·	·	·
Cn1c(SCc2ccccc2F)nnc1-c1cnccn1	-1	-1	2	-2	·
CN1/C(=C/C(=O)c2cccs2)Sc2ccccc21	38	3	23	83*	·
C#CCOc1ccc(C2C3=C(CC(C)(C)CC3=O)N(CC(=O)O)C3=C2C(=O)CC(C)(C)C3)cc1OC	·	22*	·	·	39*
CCc1ccc(-c2nc(CSCC(=O)N3CCN(c4ccccn4)CC3)c(C)o2)cc1	-3	18*	-1	-2	>50
CCOC(=O)Cc1csc(NS(=O)(=O)c2ccc3c4c(cccc24)C(=O)N3CC)n1	-6	-3	4	-13	·
S=C(Nc1ccc(Oc2ccccc2)cc1)N1CCN(c2ccccn2)CC1	4	0	14	2	·
CCCC(=O)Nc1nnc(S(=O)(=O)N(C)Cc2ccco2)s1	·	2	·	·	·
C(=C\n1nnc2ccccc21)/c1ccccn1	·	3	·	·	·
COc1ccc(N(CC(=O)NC2CC3CCC2C3)S(=O)(=O)c2ccccc2)cc1Cl (stereo unspecified)	·	4	·	·	·
N#Cc1c(N)n(CCOC(=O)c2cccc(Br)c2)c2nc3ccccc3nc12	26	?	1	51*	·
O=c1c2ccccc2oc2ccc(C#CC3(O)CCCCC3)cc12	·	1	·	·	·
Cc1ccc(C(=O)NCCSC(C)(C)C)cc1	1	?	2	1	·
O=[N+]([O-])c1cccc(-c2n[nH]c(=S)n2-c2ccc(Br)cc2)c1	1	23*	23	13	>50
COc1ccc(CCNC(=O)CNC(=O)c2ccc(Br)o2)cc1OC	·	-5	·	·	·
CCOc1ccc(NS(=O)(=O)c2ccc3c(c2)CCN3C(=O)CCC(=O)O)cc1	-1	28*	0	-3	>50
COc1cnc(-c2cccc(C(F)(F)F)c2)[nH]c1=O	1	-2	10	-2	·
CCOC(=O)c1cc(NC(=O)c2ccccc2)c(=O)n2c1oc1ccccc12	0	-1	1	5	·
Cc1ccccc1NC(=O)/C(C#N)=C\c1cn(CC(=O)O)c2ccccc12	·	20*	29	·	51*
COc1ccc(OC)c(-n2c(N)c(C(=O)NCC3CCCO3)c3nc4ccccc4nc32)c1 (stereo unspecified)	15	11	29	34	·
COc1ccc(NC(=O)/C(C#N)=C/c2cccnc2)c(OC)c1	·	1	·	·	·
